Legend:
[1] = molecular target: Mitogen-activated protein kinase kinase kinase kinase 2 (Homo sapiens) (UniProt Q12851); assay: Binding affinity to wild-type human partial length MAP4K2 (M1 to G318 residues) expressed in HEK293 cells at 1 uM by Kinomescan method relative to control; assay type: cell-based
[2] = molecular target: Ephrin type-A receptor 7 (Homo sapiens) (UniProt Q15375); assay: Binding affinity to wild-type human partial length EPHA7 (Y608 to S912 residues) expressed in Escherichia coli BL21 at 1 uM by Kinomescan method relative to control
[3] = molecular target: Casein kinase II subunit alpha' (Homo sapiens) (UniProt P19784); assay: Binding affinity to wild-type human full length CSNK2A2 (M1 to R350 residues) expressed in HEK293 cells at 1 uM by Kinomescan method relative to control; assay type: cell-based
Outline: (§1)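 Run as one kinome-wide competition binding panel with each compound at a single fixed concentration. Results were plotted as a kinome-wide selectivity map.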

[4] = molecular target: Cyclin-dependent kinase-like 3 (Homo sapiens) (UniProt Q8IVW4); assay: Binding affinity to wild-type human partial length CDKL3 (M1 to D327 residues) expressed in Escherichia coli BL21 at 1 uM by Kinomescan method relative to control
[5] = molecular target: Mitogen-activated protein kinase 12 (Homo sapiens) (UniProt P53778); assay: Binding affinity to wild-type human full length p38-gamma (M1 to L367 residues) expressed in HEK293 cells at 1 uM by Kinomescan method relative to control; assay type: cell-based
Outline: (§2)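 Kinome-wide competition binding panel run by an outside provider, with each compound tested at a single concentration. Activity is read against the kinase panel.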

[6] = molecular target: Mitogen-activated protein kinase kinase kinase 13 (Homo sapiens) (UniProt O43283); assay: Binding affinity to wild-type human full length LZK (M1 to W966 residues) expressed in HEK293 cells at 1 uM by Kinomescan method relative to control; assay type: cell-based; outline: as §1
[7] = molecular target: Ephrin type-A receptor 6 (Homo sapiens) (UniProt Q9UF33); assay: Binding affinity to wild-type human partial length EPHA6 (Y700 to E1046 residues) expressed in Escherichia coli BL21 at 1 uM by Kinomescan method relative to control
[8] = molecular target: Dual specificity tyrosine-phosphorylation-regulated kinase 2 (Homo sapiens) (UniProt Q92630); assay: Binding affinity to wild-type human full length DYRK2 (M1 to S528 residues) expressed in HEK293 cells at 1 uM by Kinomescan method relative to control; assay type: cell-based; outline: as §1
[9] = molecular target: BDNF/NT-3 growth factors receptor (Homo sapiens) (UniProt Q16620); assay: Binding affinity to wild-type human partial length TRKB (Q547 to G838 residues) expressed in HEK293 cells at 1 uM by Kinomescan method relative to control; assay type: cell-based
[10] = molecular target: Phosphatidylinositol 4,5-bisphosphate 3-kinase catalytic subunit gamma isoform (Homo sapiens) (UniProt P48736); assay: Binding affinity to wild-type human partial length PIK3CG (S144 to A1102 residues) expressed in HEK293 cells at 1 uM by Kinomescan method relative to control; assay type: cell-based
[11] = molecular target: Ephrin type-A receptor 5 (Homo sapiens) (UniProt P54756); assay: Binding affinity to wild-type human partial length EPHA5 (T627 to V930 residues) expressed in Escherichia coli BL21 at 1 uM by Kinomescan method relative to control
[12] = molecular target: Serine/threonine-protein kinase Sgk1 (Homo sapiens) (UniProt O00141); assay: Binding affinity to wild-type human partial length SGK (I60 to L431 residues) expressed in HEK293 cells at 1 uM by Kinomescan method relative to control; assay type: cell-based
[13] = test system: Tyrosine-protein kinase ABL1 (Homo sapiens), P00519 [H396P]; assay: Binding affinity to human phosphorylated ABL1 H396P mutant (S229 to K512 residues) expressed in HEK293 cells at 1 uM by Kinomescan method relative to control; assay type: cell-based
[14] = test system: Receptor-type tyrosine-protein kinase FLT3 (Homo sapiens), P36888 [UNDEFINED MUTATION]; assay: Binding affinity to human partial length FLT3 ITD mutant expressed in Escherichia coli BL21 at 1 uM by Kinomescan method relative to control
[15] = molecular target: Tyrosine-protein kinase Lyn (Homo sapiens) (UniProt P07948); assay: Binding affinity to wild-type human partial length LYN (C219 to Q511 residues) expressed in Escherichia coli BL21 at 1 uM by Kinomescan method relative to control
[16] = molecular target: Non-receptor tyrosine-protein kinase TNK1 (Homo sapiens) (UniProt Q13470); assay: Binding affinity to wild-type human full length TNK1 (M1 to P661 residues) expressed in Escherichia coli BL21 at 1 uM by Kinomescan method relative to control; outline: as §2
[17] = molecular target: Serine/threonine-protein kinase 32C (Homo sapiens) (UniProt Q86UX6); assay: Binding affinity to wild-type human partial length YANK3 (M68 to G486 residues) expressed in Escherichia coli BL21 at 1 uM by Kinomescan method relative to control
[18] = test system: Epidermal growth factor receptor (Homo sapiens), P00533 [L858R]; assay: Binding affinity to human partial length EGFR L858R mutant (R669 to V1011 residues) expressed in Escherichia coli BL21 at 1 uM by Kinomescan method relative to control
Aurora kinase B = Aurora kinase B (Homo sapiens, UniProt Q96GD4); assay: Inhibition of Aurora B in human HCT116 cells assessed as reduction in histone H3 phosphorylation at S10 residues after 4 hrs by Western blot analysis; assay type: cell-based
Outline: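 Cells were exposed to compound in dose-response for 4 h, then lysed for western blotting of histone H3 pS10. The cellular EC50 was derived from the dose-response curves. Three replicate experiments were run.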

[19] = test system: Epidermal growth factor receptor (Homo sapiens), P00533 [L858R,T790M]; assay: Binding affinity to human partial length EGFR L858R/T790M double mutant (R669 to V1011 residues) expressed in HEK293 cells at 1 uM by Kinomescan method relative to control; assay type: cell-based
[20] = molecular target: Megakaryocyte-associated tyrosine-protein kinase (Homo sapiens) (UniProt P42679); assay: Binding affinity to wild-type human full length CTK (M43 to P508 residues) expressed in HEK293 cells at 1 uM by Kinomescan method relative to control; assay type: cell-based; outline: as §1
[21] = molecular target: TGF-beta receptor type-2 (Homo sapiens) (UniProt P37173); assay: Binding affinity to wild-type human partial length TGFBR2 (I218 to K567 residues) expressed in Escherichia coli BL21 at 1 uM by Kinomescan method relative to control
[22] = molecular target: Serine/threonine-protein kinase MRCK alpha (Homo sapiens) (UniProt Q5VT25); assay: Binding affinity to wild-type human partial length MRCKA (L57 to V418 residues) expressed in Escherichia coli BL21 at 1 uM by Kinomescan method relative to control
[23] = molecular target: Cyclin-dependent kinase 17 (Homo sapiens) (UniProt Q00537); assay: Binding affinity to wild-type human full length PCTK2 (M1 to F523 residues) expressed in Escherichia coli BL21 at 1 uM by Kinomescan method relative to control; outline: as §2
[24] = molecular target: Tyrosine-protein kinase Fgr (Homo sapiens) (UniProt P09769); assay: Binding affinity to wild-type human partial length FGR (L233 to T529 residues) expressed in Escherichia coli BL21 at 1 uM by Kinomescan method relative to control

Row | SMILES | Activity [1] [%] | Activity [2] [%] | Activity [3] [%] | Activity [4] [%] | Activity [5] [%] | Activity [6] [%] | Activity [7] [%] | Activity [8] [%] | Activity [9] [%] | Activity [10] [%] | Activity [11] [%] | Activity [12] [%] | Activity [13] [%] | Activity [14] [%] | Activity [15] [%] | Activity [16] [%] | Activity [17] [%] | Activity [18] [%] | EC50 (Aurora kinase B) [nM] | Activity [19] [%] | further results
1 | CCC(=O)Nc1ccc(C(=O)Nc2ccc(Nc3ncc4c(n3)N(C)c3ccc(C)cc3C(=O)N4C)cc2)cc1 | 97 | 86 | 83 | 95 | 86 | 82 | 76 | 100 | 84 | 20 | 94 | 79 | 64 | 94 | 97 | 71 | 100 | 65 | 11 | 96 | Activity [20]: 95%; Activity [21]: 100%; Activity [22]: 100%; Activity [23]: 100%; Activity [24]: 96%
2 | C=CC(=O)Nc1ccc(C(=O)Nc2ccc(Nc3ncc4c(n3)N(C)c3ccc(C)cc3C(=O)N4C)cc2)cc1 | 92 | 94 | 100 | 98 | 67 | 87 | 86 | 92 | 100 | 24 | 100 | 100 | 91 | 83 | 97 | 89 | 100 | 86 | 7.1 | 100 | Activity [20]: 100%; Activity [21]: 96%; Activity [22]: 94%; Activity [23]: 99%; Activity [24]: 93%

Reference: ChEMBL document CHEMBL4184148 (Bioorg Med Chem Lett, 2017)
